# Measurements as given in ChEMBL document CHEMBL4616673 (J Med Chem, 2020).
# Assays:
# Raji [1] = assay: Induction of mitochondrial membrane potential loss in human Raji cells measured after 48 hrs by TMRM staining based fluorescence assay; type: functional, cell-based
# How it was run: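 Raji cells treated 48 h (CCCP as positive control), washed in PBS. Incubated with TMRM at 100 nM final for 15 min at 37 °C, fluorescence read at ex 510/em 580 nm. Mean ± SD.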
# HeLa = assay: Antiproliferative activity against human HeLa cells assessed as reduction in cell viability measured after 48 hrs by MTT assay; type: functional, cell-based; conditions: Homo sapiens, HeLa, 48 h
# A549 = assay: Antiproliferative activity against human A549 cells assessed as reduction in cell viability measured after 48 hrs by MTT assay; type: functional, cell-based; conditions: Homo sapiens, A549, 48 h
# Raji [2] = assay: Antiproliferative activity against human Raji cells assessed as reduction in cell viability measured after 48 hrs by MTT assay; type: functional, cell-based; conditions: Homo sapiens, Raji, 48 h
# K562 = assay: Antiproliferative activity against human K562 cells assessed as reduction in cell viability measured after 48 hrs by MTT assay; type: functional, cell-based; conditions: Homo sapiens, K562, 48 h
# Raji [3] = assay: Cell cycle arrest in human Raji cells assessed as accumulation at S phase at 0.125 uM measured after 24 hrs by propidium iodide/RNase staining based flow cytometry (reference value: 52%); type: functional
# Raji [4] = assay: Induction of apoptosis in human Raji cells assessed as live cells at 0.063 uM measured after 48 hrs by Annexin V-FITC staining based flow cytometry (reference value: 98.09 %); type: functional
# [5] = Stability of the compound in pH 1 to 7.4 buffer assessed as decrease in compound concentration at 0.01 mg/ml measured up to 24 hrs by LC-MS analysis; type: physicochemical; conditions: read-out: Drug degradation
# How it was run: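 Compound at 0.01 mg/mL final in buffer containing 10% acetonitrile at pH 1.0, 4.5, 6.6, 7.4 or 9.0. Held at 37 °C, sampled at 0, 2, 4, 6, 8, 10, 12 and 24 h. Remaining compound by LC-MS.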
# [6] = Half life in Sprague-Dawley rat at 25 mg/kg, po administered via gavage by LC-MS analysis; type: ADME, organism-based; conditions: in vivo
# How it was run: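 Male Sprague-Dawley rats, fasted overnight, with jugular vein catheters for serial blood sampling. Single dose given by oral gavage (25 mg/kg) or tail-vein injection (5 mg/kg). Blood drawn at set times and centrifuged at once for plasma. Plasma drug levels measured by LC-MS. Parameters reported as means, n = 6.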
# [7] = Toxicity in NOD-SCID nude mouse xenografted with human Raji cells assessed as effect on body weight at 40 to 80 mg/kg/day, po administered 6 days a week for 3 weeks and measured every 3 days during compound dosing; type: organism-based; conditions: in vivo
# How it was run: (§1)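 Mice, 6-7 weeks old, injected s.c. with 1×10^7 Raji cells in serum-free medium plus basement membrane matrix. At 100–200 mm3 tumours, randomised (n=6). Oral dosing 6 days/week for 3 weeks: 30 mg/kg/d free compound suspended in 5% NMP/95% PEG400, or 40 or 80 mg/kg/d nanocrystal. Body weight and tumour volume measured every 3 days.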
# [8] = Toxicity in NOD-SCID nude mouse xenografted with human Raji cells assessed as dermatitis at 30 mg/kg/day, po administered 6 days a week for 3 weeks; type: organism-based; conditions: in vivo; how it was run: as §1
# [9] = Acute toxicity in BALB/c mouse assessed as effect on blood ALT level at 400 mg/kg, po measured on day 14; type: organism-based; conditions: in vivo
# How it was run: (§2)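 BALB/c mice, female and male, 6-8 weeks old, given oral doses within 24 h, up to 400 mg/kg (free compound) or 800 mg/kg (nanocrystal formulation). Watched for body weight loss, diarrhea, anorexia, skin ulcer and toxic death. Serum biochemistry panel was run at the end of treatment.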
# [10] = Acute toxicity in BALB/c mouse assessed as effect on blood ALB level at 400 mg/kg, po measured on day 14; type: organism-based; conditions: in vivo; how it was run: as §2
# [11] = Acute toxicity in BALB/c mouse assessed as effect on blood LDH level at 400 mg/kg, po measured on day 14; type: organism-based; conditions: in vivo; how it was run: as §2
# [12] = Acute toxicity in BALB/c mouse assessed as effect on blood HDL level at 400 mg/kg, po measured on day 14; type: organism-based; conditions: in vivo; how it was run: as §2
# [13] = Acute toxicity in BALB/c mouse assessed as effect on blood LDLC level at 400 mg/kg, po measured on day 14; type: organism-based; conditions: in vivo; how it was run: as §2
# [14] = Acute toxicity in BALB/c mouse assessed as effect on blood ALT level at 800 mg/kg, po measured on day 14; type: organism-based; conditions: in vivo; how it was run: as §2
# [15] = Acute toxicity in BALB/c mouse assessed as effect on blood TP level at 800 mg/kg, po measured on day 14; type: organism-based; conditions: in vivo; how it was run: as §2
# [16] = Acute toxicity in BALB/c mouse assessed as effect on blood ALB level at 800 mg/kg, po measured on day 14; type: organism-based; conditions: in vivo; how it was run: as §2
# [17] = Acute toxicity in BALB/c mouse assessed as effect on blood ALP level at 800 mg/kg, po measured on day 14; type: organism-based; conditions: in vivo; how it was run: as §2
# [18] = Acute toxicity in BALB/c mouse assessed as effect on blood LDLC level at 800 mg/kg, po measured on day 14; type: organism-based; conditions: in vivo; how it was run: as §2
# [19] = Acute toxicity in BALB/c mouse assessed as effect on liver at 400 mg/kg, po measured on day 14 by H and E staining based light microscopic analysis; type: organism-based; conditions: in vivo
# How it was run: (§3)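 Female and male BALB/c mice, 6-8 weeks old, dosed orally within 24 h at up to 400 mg/kg (free compound) or 800 mg/kg (nanocrystal). At the end of treatment, heart, liver, spleen, lung and kidney were sectioned, stained with H&E and imaged by light microscopy.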
# [20] = Acute toxicity in BALB/c mouse assessed as effect on spleen at 400 mg/kg, po measured on day 14 by H and E staining based light microscopic analysis; type: organism-based; conditions: in vivo; how it was run: as §3
# [21] = Acute toxicity in BALB/c mouse assessed as effect on kidney at 400 mg/kg, po measured on day 14 by H and E staining based light microscopic analysis; type: organism-based; conditions: in vivo; how it was run: as §3
# [22] = Acute toxicity in BALB/c mouse assessed as effect on heart at 800 mg/kg, po measured on day 14 by H and E staining based light microscopic analysis; type: organism-based; conditions: in vivo; how it was run: as §3
# [23] = Acute toxicity in BALB/c mouse assessed as effect on liver at 800 mg/kg, po measured on day 14 by H and E staining based light microscopic analysis; type: organism-based; conditions: in vivo; how it was run: as §3
# [24] = Acute toxicity in BALB/c mouse assessed as effect on lung at 800 mg/kg, po measured on day 14 by H and E staining based light microscopic analysis; type: organism-based; conditions: in vivo; how it was run: as §3
compound,measurement,setting,value
O=C1c2ccccc2C(=O)c2c1nnn2-c1cc(F)c(-c2ccccc2F)c(F)c1,Activity,Raji [1],Dose-dependent effect
same,IC50,HeLa,> 10000 nM
same,IC50,A549,1650 nM
same,IC50,Raji [2],160 nM
same,IC50,K562,110 nM
same,Activity,Raji [3],86.31%
same,Activity,Raji [4],92.31%
same,"degraded at 24 h, 0.01 mg/ml",[5],1.6 to 9%
same,half-life,[6]; Sprague-Dawley,8.83 h
same,t1/2,[6],12.47 h
same,Activity,[7],Non-Toxic
same,Activity,[8],Non-Toxic
same,Activity,[9],Non-Toxic
same,Activity,[10],Non-Toxic
same,Activity,[11],Non-Toxic
same,Activity,[12],Non-Toxic
same,Activity,[13],Non-Toxic
same,Activity,[14],Non-Toxic
same,Activity,[15],Non-Toxic
same,Activity,[16],Non-Toxic
same,Activity,[17],Non-Toxic
same,Activity,[18],Non-Toxic
same,Activity,[19],Non-Toxic
same,Activity,[20],Non-Toxic
same,Activity,[21],Non-Toxic
same,Activity,[22],Non-Toxic
same,Activity,[23],Non-Toxic
same,Activity,[24],Non-Toxic
